Compound activity: PubChem BioAssay, Broad Institute
FN deposit inh: fibronectin deposition inhibition; AH1F fibroblasts, Alexa488-fibronectin deposition fluorescence, overnight; AID 743247; inhibition, % at 12.6 µM; hit rate 0.086% among 350,000;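 active means mean inhibition across replicates of 30% or more, regardless of how many single replicates reach that level; inconclusive means mean under 30% yet at least half of replicates reach 30%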;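 further: positive control wells lacked labelled fibronectin entirely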
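Assay system: AH1F fibroblasts assembling fluorescent fibronectin matrix; Amount: 10000 AH1F cells per well; Buffer or medium: DMEM, 2% serum; Probe or stimulus: Alexa488-fibronectin, 24 nM final in well; Doses: single compound dose, delivered by pin transfer; Incubation: 1 h adhesion, overnight exposure; Measured by: fluorescence 485/525 nm; Read-out: fibronectin deposition inhibition.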
AF4-AF9 inh: blocks AF4 peptide binding to human AF9; AID 651704; AlphaScreen, biotin-AF4 peptide binding to FLAG-AF9; hit rate 0.47% among 350,000; inhibition, % at 10 µM; P42568;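 active means every replicate reaching a set inhibition limit, whatever the replicate mean, cut at about 25% in these data; inconclusive means mean inhibition reaches that limit but some replicates miss it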;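 further: 0% = plate neutral control median and 100% = total signal loss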
Target sequence (P42568 whole entry, looked up): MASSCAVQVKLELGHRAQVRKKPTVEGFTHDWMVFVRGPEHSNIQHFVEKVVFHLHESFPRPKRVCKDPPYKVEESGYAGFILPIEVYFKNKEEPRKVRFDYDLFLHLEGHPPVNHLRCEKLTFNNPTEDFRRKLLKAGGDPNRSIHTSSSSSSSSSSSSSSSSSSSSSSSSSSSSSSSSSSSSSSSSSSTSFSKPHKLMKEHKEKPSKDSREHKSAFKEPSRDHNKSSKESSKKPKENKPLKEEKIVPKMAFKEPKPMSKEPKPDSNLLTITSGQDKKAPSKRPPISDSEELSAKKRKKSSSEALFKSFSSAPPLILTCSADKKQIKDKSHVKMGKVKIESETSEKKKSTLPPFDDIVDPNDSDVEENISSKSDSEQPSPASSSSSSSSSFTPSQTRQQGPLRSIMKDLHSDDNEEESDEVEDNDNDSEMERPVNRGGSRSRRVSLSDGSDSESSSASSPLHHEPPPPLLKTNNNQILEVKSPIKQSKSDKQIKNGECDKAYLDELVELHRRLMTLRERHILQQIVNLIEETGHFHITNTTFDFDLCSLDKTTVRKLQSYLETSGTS
PAX8 inh HTS: inhibitors of PAX8 transcriptional activity in RMG-I cells. RMG-I TPO-luciferase reporter, SteadyGlo, 24 h. hit rate 1.2% among 360,000. inhibition, % at 12.6 µM. AID 652154;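 active means mean replicate inhibition at least 60% with every replicate also reaching 60%; inconclusive means only one of the two criteria is met; inactive means mean below 60% and not all replicates reaching 60%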;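 further: luciferase light reporting Pax8 driven TPO promoter activity; plate controls were median of neutral control wells for no effect and mitoxantrone controls for full effect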
N-glyco inh: blocks N-linked glycosylation in D54 reporter cells; D54 ERlucT glycosylation luciferase reporter, 24 h; percent of 100 nM tunicamycin response; reporter increase, % at 12.5 µM; hit rate 0.23% among 360,000; AID 588692;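 active means mean luciferase reporter signal, scaled so untreated is 0 and the glycosylation-blocking control 100, at or above a set limit in every replicate; inconclusive means mean reaches the limit but not every replicate does; inactive means mean below the limit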;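 further: luciferase carries N-glycosylation sites so blocking glycosylation raises the light; 0% = median of neutral control wells and 100% = median of 100 nM tunicamycin wells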
EWS-Fli block: blocks EWS/Fli oncoprotein-driven transcription; AID 651661; hit rate 0.67% among 350,000; A673 NR0B1-luciferase reporter, viability-normalised; inhibition, % at 12.6 µM;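 active means mean inhibition of at least 50% after viability correction, with every replicate also passing that limit; inconclusive means mean reaches 50% but only one of two replicates passes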;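 further: firefly luciferase signal divided by Alamar Blue viability fluorescence both relative to DMSO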
Env fusion inh: inhibitors of HIV Env-mediated cell fusion. HeLa-JRFL Env/CEM21 cell fusion, luciferase. inhibition, % at 12.3 µM. hit rate 1.1% among 360,000. AID 651610;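 active means mean replicate inhibition score of at least 50 and every replicate individually at or above 50; inconclusive means only one of the two criteria met; inactive means mean below 50 and not all replicates reaching 50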;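 further: 0% = plate neutral controls and 100% = maraviroc near 300 nM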
* hit, by the source's call; i = inactive; u = inconclusive; x = no result shown; ! = a repeat was not active; [ ] = dose if it differs, or a comment. Most compounds without a hit are left out; they make up all but 2.5% or so of the library.

SMILES | FN deposit inh | AF4-AF9 inh | PAX8 inh HTS | N-glyco inh | EWS-Fli block | Env fusion inh
O=C(C[C@H]1CC[C@H](NC(=O)Nc2ccccc2F)[C@@H](CO)O1)NCc1ccc(F)cc1 | x | -3.3 | x | x | -0.9 | x
Fc1cccc(CCN2CCNC[C@@H]2Cc2ccccc2)c1 | 25.3 | 6.7 | -6.4 | -3.6 | -3.7 | 7.3
O=c1cc(CN2CCN(c3ccc(O)cc3)CC2)nc2scc(-c3ccccc3)n12 | x | 2.5 | 1.3 | -2.4 | 11.4 | 1.8
C[C@@H]1CN([C@@H](C)CO)C(=O)Cc2cc(NS(=O)(=O)c3ccc(Cl)cc3)ccc2O[C@H]1CN(C)Cc1ccc(Cl)c(Cl)c1 | 7.5 | -1.1 | 85.7* | x | 30.7 | 83.0*[16.7 µM]
CC(C)NC(=O)Nc1ccc2c(c1)C(=O)N([C@H](C)CO)C[C@@H](C)[C@H](CN(C)S(C)(=O)=O)OCCCC[C@H](C)O2 | -0.6 | -12.5 | 14.1 | x | -4.9 | 6.2[16.7 µM]
O=C(N/N=C/c1ccc(O)cc1O)c1ccc(CN2C(=O)c3cccc4cccc2c34)cc1 | -6.6 | -6.5 | 66.7* | -9.7 | 11.1 | 10.0
COc1ccccc1CNc1nc(NCCOc2ccccc2Cl)c2sccc2n1 | x | 2.1 | 15.5 | -6.0 | 28.4 | 72.4*
C=C(C)CSc1nc2c(c(=O)[nH]c(=O)n2C)n1Cc1ccccc1 | 0.1 | u | -9.7 | -2.8 | 9.8 | -0.5
C[C@H]1CN([C@@H](C)CO)C(=O)c2cc(NC(=O)Cn3cnnn3)ccc2O[C@H]1CN(C)S(=O)(=O)c1ccc(Cl)cc1 | x | -13.3 | x | x | -4.8 | -6.0[16.7 µM]
CCOC(=O)Cc1ccc(NC(=O)c2ccc(C(C)(C)C)cc2)cc1 | x | x | x | -3.5 | x | x
COc1ccccc1CN(C)C(=O)CN1CCN(C(=O)c2cccs2)CC1 | 4.7 | 2.4 | -6.9 | 2.8 | -2.9 | 68.0*
N#CC(C#N)=C1C=CC=CN1/C(=C\c1ccco1)C(=O)c1ccc(Br)cc1 | -7.3 | x | 102.4* | -12.4 | x | -286.9
Cc1sc(NC(=O)CCCC(=O)O)c(C(N)=O)c1-c1ccccc1 | x | 0.4 | -9.7 | -1.7 | 54.2* | 19.0
CC1=CC(=O)C(C(C)C)=C/C1=N/OS(=O)(=O)c1ccccc1 | 32.7* | 17.4 | 94.3* | 19.7 | 41.8 | -204.9
O=C(N/N=C/c1cccnc1)c1cc(-c2ccccc2OCc2ccccc2)n[nH]1 | 7.4 | -7.4 | 35.2 | 40.9* | 21.1 | 17.3
C[C@H](CO)N1C[C@H](C)[C@@H](CN(C)Cc2ccc(C(F)(F)F)cc2)Oc2ccc(NS(=O)(=O)c3ccc(F)cc3)cc2C1=O | 26.5 | 0.3 | 20.3 | x | 8.3 | 12.3[16.7 µM]
Nc1c2c(nc3ccccc13)CCCC2 | -3.2 | 1.9 | -1.7 | -0.3 | -9.6 | i
COc1ccc([Si](C)(C)[C@H]2[C@H](CCn3cc(CCO)nn3)O[C@@]3(C(=O)N(C)c4ccccc43)[C@@H]2C)cc1 | x | 1.7 | x | x | 9.0 | 15.9[16.7 µM]
COc1ccc(Cl)cc1-c1cc(C(=O)Nc2ccc(C)c(NS(C)(=O)=O)c2)[nH]n1 | 7.3 | -3.7 | 16.0 | 5.1 | 12.7 | 15.6
CCN1CCN(c2nc(-c3ccccn3)nc3ccccc23)CC1 | -0.8 | x | x | -3.3 | x | -16.5
CC1=C(C(=O)Nc2cccc(F)c2)C(c2ccsc2)C2=C(CC(C)(C)CC2=O)N1 (stereo not drawn) | x | -7.9 | -10.3 | 16.4 | 54.1* | -68.2
CCCNC(=O)N[C@@H]1C=C[C@H](CC(=O)NC2CCC2)O[C@@H]1CO | -12.9 | -2.9 | 0.2 | x | 2.6 | -6.5[16.7 µM]
COc1cccc(CNc2nc3cc(-c4ccc(OC)c(OC)c4)sc3c(=O)n2C)c1 | 0.4 | 3.8 | 12.2 | -4.6 | 11.0 | 59.6*
CCOC1=C2[C@H](c3ccc(CC)cc3)N(S(=O)(=O)c3ccc(C)cc3)C[C@H]2C(C#N)(C#N)C(C#N)(C#N)C1 | x | -1.5 | -6.5 | 32.9* | 4.8 | -90.8
COc1ccc(S(=O)(=O)N(C)C[C@H]2Oc3ccc(NC(=O)CCCCCC(=O)Nc4ccccc4N)cc3CC(=O)N([C@@H](C)CO)C[C@H]2C)cc1 | x | -1.4 | 0.2 | x | 7.9 | 8.5[16.7 µM]
SMILES | FN deposit inh | AF4-AF9 inh | PAX8 inh HTS | N-glyco inh | EWS-Fli block | Env fusion inh
CCOC(=O)C1CCCN(Cc2nc(N)nc(Nc3ccc(Cl)cc3)n2)C1 (stereo not drawn) | x | x | x | 4.5 | x | x
O=C(CCNC(=O)c1ccccc1Cl)NCCC1=CCCCC1 | -2.3 | 1.7 | -36.3 | -1.0 | -10.7 | 58.4*
C[n+]1c2cc(N)ccc2cc2ccc(N)cc21 | -87.8 | -2.3 | 66.2*! | -13.9 | 61.7* | -100.6
O=C(NCc1ccco1)c1ccc(Cn2c(=O)c3ccccc3n(Cc3ccc(Cl)cc3)c2=O)cc1 | 0.4 | x | x | -4.9 | x | 119.3*
Cc1ccccc1Nc1c(-c2ccccn2)nc2ccccn12 | -2.9 | 41.8* | 30.2 | 8.0 | 51.6* | -113.5
CCCOC(=O)C[N+](C)(C)CCOC1CC2CCC1(C)C2(C)C (stereo not drawn) | 0.9 | -43.7 | 24.7 | 1.7 | 14.7 | -2.6
COc1cc(C(=O)NCCOc2cc(C)cc(C)c2)cc(OC)c1OC | 4.7 | -3.7 | 14.1 | u | 53.0* | -150.9
C[C@H]1CN([C@@H](C)CO)C(=O)c2cc(C#CC3CCCCC3)cnc2O[C@@H]1CN(C)S(=O)(=O)c1cccc(F)c1 | 1.0 | 32.3* | 51.3 | x | 2.5 | x
O=C(/C=C/c1ccc(Cl)cc1Cl)Nc1cccc(S(=O)(=O)NC2=NCCC2)c1 | 33.1* | 1.1 | -46.2 | -3.8 | 35.2 | -150.9
O=C(C[C@@H]1CC[C@@H]2[C@H](COC[C@H](O)CN2S(=O)(=O)c2ccccc2)O1)NCC1CCCCC1 | -2.2 | 6.2 | 5.9 | x | -6.3 | x
O=C(N[C@@H]1CC[C@H](CCNS(=O)(=O)c2ccc(F)cc2)O[C@@H]1CO)C1CCOCC1 | x | 0.2 | -7.4 | x | 3.2 | 19.8[16.7 µM]
COC(=O)CN1C(=S)N(C)C(=O)C1CC(=O)Nc1ccccc1 (stereo not drawn) | -5.6 | 5.4 | 114.6* | 2.2 | -5.0 | x
C[C@H](CO)N1C[C@H](C)[C@H](CN(C)Cc2ccc(Cl)c(Cl)c2)Oc2ccc(NS(=O)(=O)c3cn(C)cn3)cc2CC1=O | x | 7.6 | 22.6 | x | 64.7* | 2.4[16.7 µM]
COc1ccc(CNC(=O)N(C)C[C@@H]2OCc3ccccc3-c3c(n(C)c4ccccc34)C(=O)N([C@@H](C)CO)C[C@@H]2C)cc1 | -4.3 | 2.6 | -16.2 | x | 2.8 | 100.2*
CCN(CC)CCN1C(=O)c2cccc3cc(N)cc(c23)C1=O | -7.0 | -9.3 | -12.5 | 59.6* | 18.9 | -99.1
